Experimental findings from ChEMBL document CHEMBL1154902, “Potent inhibitor scaffold against Trypanosoma cruzi trans-sialidase” (Bioorg Med Chem, 2010) are described below.

Assay [1] is described as follows: Inhibition of Trypanosoma cruzi trans-sialidase containing catalytic domain (N58F, R200K) and lectin-like domain (S495 K, V496G, E520K, D593G, I597D, H599R) mutation expressed in Escherichia coli JM109 assessed as MuNANA substrate hydrolysis in presence of 0.1% Triton X-100 by discontinuous fluorimetric assay. In a few lines:
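Recombinant TcTS lacking the C-terminal SAPA repeat, His-tagged (pTrcHisA) and purified by cation exchange, Ni affinity and gel filtration. Conditions: 8 ng/ml enzyme, 50 µM MuNANA, 50 mM Tris-HCl pH 7.5, 0.1% Triton X-100, 10% DMSO, 25 °C for 30 min. Stopped with 0.2 M Na2CO3 pH 10. Released Mu read at ex 355/em 460 nm in two or three replicates, corrected for compound fluorescence interference.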

The target in a further assay is Sialidase-2 (Homo sapiens, UniProt Q9Y3R4). Description: Inhibition of human Neu2 assessed as MuNANA substrate hydrolysis in presence of 0.1% Triton X-100 by discontinuous fluorimetric assay. In a few lines: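 Recombinant human Neu2 expressed from pET15b in E. coli BL21(DE3) and purified on DEAE and His-Trap columns. Reactions were quenched with 0.2 M Na2CO3 (pH 10), and released 4-methylumbelliferone was read at ex 355/em 460 nm. Runs were in duplicate or triplicate, corrected for compound fluorescence interference.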
Chain of Sialidase-2 (Q9Y3R4 whole entry): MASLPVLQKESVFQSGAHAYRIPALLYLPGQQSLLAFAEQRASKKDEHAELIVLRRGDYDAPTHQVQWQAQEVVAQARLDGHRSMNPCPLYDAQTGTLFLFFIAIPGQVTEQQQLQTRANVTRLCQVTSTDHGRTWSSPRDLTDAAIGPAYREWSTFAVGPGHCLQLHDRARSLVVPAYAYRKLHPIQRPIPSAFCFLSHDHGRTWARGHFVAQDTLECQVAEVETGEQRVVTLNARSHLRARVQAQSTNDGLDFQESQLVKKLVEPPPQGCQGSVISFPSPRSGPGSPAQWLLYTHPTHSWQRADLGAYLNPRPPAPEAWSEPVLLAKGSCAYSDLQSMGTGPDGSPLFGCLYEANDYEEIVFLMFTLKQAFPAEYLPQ

Assay [2] in a line: Selectivity for Trypanosoma cruzi trans-sialidase mutant over human Neu2.
Assay [3] in a line: Noncompetitive inhibition of Trypanosoma cruzi trans-sialidase containing catalytic domain (N58F, R200K) and lectin-like domain (S495 K, V496G, E520K, D593G, I597D, H599R) mutation expressed in Escherichia coli JM109 by discontinuous fluorimetric assay using Lineweaver-Burke plot. An outline of the steps:
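Same MuNANA hydrolysis assay with purified recombinant TcTS at 25 °C in Tris-HCl pH 7.5. MuNANA was varied over 25–200 µM against several inhibitor concentrations, in triplicate. The inhibition mode was assigned by best fit, and Ki for noncompetitive inhibition was taken from the Lineweaver–Burk double-reciprocal plot.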

The test system of the next assay is Trypanosoma cruzi. Briefly: Antiparasitic effect against Trypanosoma cruzi assessed as induction of parasite lysis. Type of assay: functional, organism-based.

In the case of `O=C(O)c1cc(O)c2c(c1)C(=O)c1cc(O)c(Cl)c(O)c1C2=O`, the IC50 (in general, the concentration that inhibits the measured activity by half) is 0.58 µM in assay [1] and over 100 µM on Sialidase-2. Further, the Ratio IC50 in assay [2] was over 170. In addition, affinity in assay [3] was put at a Ki of 0.89 µM.

For the molecule `O=c1cc(-c2ccccc2O)oc2cc(O)cc(O)c12`, the IC50 in assay [1] was found to be 360 µM; on Sialidase-2, 70 µM. Further, the Ratio IC50 in assay [2] worked out at 0.2.

With `O=c1cc(-c2ccc(O)cc2)oc2cc(O)ccc12`, the results for the IC50 (in assay [1]; at Sialidase-2) were over 1000 µM and 470 µM, respectively. Besides, the Ratio IC50 in assay [2] is under 0.5.

For `O=C(O)c1ccc2c(c1)C(=O)c1ccccc1C2=O`, the IC50 in assay [1] is 430 µM; on Sialidase-2, 800 µM. Besides, in assay [2], the Ratio IC50 is 1.9.

As to `O=c1cc(-c2ccc(O)cc2)oc2cccc(O)c12`, the IC50 (in assay [1]; at Sialidase-2) was over 1000 µM each time.

As for `O=c1cc(-c2ccccc2)oc2cccc(O)c12` [5-HYDROXYFLAVONE], the IC50 (in assay [1]; at Sialidase-2) was over 1000 µM each time.

Take `Oc1cc(O)c2c(c1)O[C@@H](c1ccc(O)c(O)c1)[C@H](O)C2` [(-)-CATECHIN]: the IC50 (in assay [1]; at Sialidase-2) was over 1000 µM throughout.

For the molecule `COc1ccc(-c2cc(=O)c3c(O)cc(O)cc3o2)cc1` [ACACETIN], the IC50 (in assay [1]; on Sialidase-2) was over 1000 µM throughout.

With `O=c1cc(-c2ccc(O)cc2)oc2cc(O)cc(O)c12` [APIGENIN], the results for the IC50 (in assay [1]; on Sialidase-2; with Trypanosoma cruzi) were 78 µM, 570 µM and 680 µM, respectively. Also, the Ratio IC50 in assay [2] amounted to 7.3. Moreover, the Ki (commonly the equilibrium dissociation constant of an inhibitor or competing ligand from its target) in assay [3] stood at 60 µM.

Regarding `O=c1cc(-c2ccccc2)oc2cc(O)c(O)c(O)c12` [BAICALEIN], the IC50 in assay [1] turned out to be 100 µM; on Sialidase-2 it was 130 µM. The Ratio IC50 in assay [2] was determined as 1.3.

Regarding `O=c1cc(-c2ccccc2)oc2cc(O)cc(O)c12` [CHRYSIN], the figures for the IC50 (in assay [1]; on Sialidase-2) were 340 µM and 890 µM, respectively. Moreover, the Ratio IC50 in assay [2] came out at 2.6.

As for `O=C1c2cccc(O)c2C(=O)c2c(O)cccc21` [DANTHRON], the results for the IC50 (in assay [1]; on Sialidase-2) were 710 µM and over 1000 µM, respectively. Further, in assay [2], the Ratio IC50 is over 1.4.

Consider `Cc1cc(O)c2c(c1)C(=O)c1cc(O)cc(O)c1C2=O` [EMODIN], for which the figures for the IC50 (in assay [1]; on Sialidase-2) were 110 µM and 760 µM, respectively. For the same molecule, the Ratio IC50 in assay [2] was found to be 6.9.

For `O=c1c(-c2ccc(O)cc2)coc2cc(O)cc(O)c12` [GENISTEIN], the IC50 is 230 µM in assay [1] and 380 µM on Sialidase-2. Besides, in assay [2], the Ratio IC50 turned out to be 1.7.

With `COc1cc(O)c2c(=O)cc(-c3ccc(O)cc3)oc2c1` [GENKWANIN], the IC50 in assay [1] is 140 µM; on Sialidase-2, over 1000 µM.

`O=c1c(O)c(-c2ccc(O)cc2)oc2cc(O)cc(O)c12` [KAEMPFEROL]: the figures for the IC50 (in assay [1]; on Sialidase-2) were 110 µM and 230 µM, respectively. The Ratio IC50 in assay [2] came out at 2.1.

In the case of `O=c1cc(-c2ccc(O)c(O)c2)oc2cc(O)cc(O)c12` [LUTEOLIN], the concentration for half-maximal inhibition (IC50) turned out to be 22 µM in assay [1] and 130 µM at Sialidase-2. In addition, in assay [2], the Ratio IC50 was 5.9.

For `O=c1c(O)c(-c2cc(O)c(O)c(O)c2)oc2cc(O)cc(O)c12` [MYRICETIN], the values for the IC50 (in assay [1]; on Sialidase-2) were 17 µM and 150 µM, respectively. Besides, in assay [2], the Ratio IC50 turned out to be 8.8.

For `O=c1c(O)c(-c2ccc(O)c(O)c2)oc2cc(O)cc(O)c12` [QUERCETIN], the IC50 was found to be 58 µM in assay [1] and 160 µM on Sialidase-2. Moreover, the Ratio IC50 in assay [2] is 2.8.

In the case of `O=C(O)c1cc(O)c2c(c1)C(=O)c1cccc(O)c1C2=O` [RHEIN], the IC50 amounted to 14 µM in assay [1] and 130 µM on Sialidase-2. Moreover, the Ratio IC50 in assay [2] amounted to 9.3.

Regarding `COc1cc(O)c2c(c1)O[C@H](c1ccc(O)cc1)CC2=O` [SAKURANETIN], the IC50 in assay [1] was over 1000 µM; on Sialidase-2, 890 µM. In addition, the Ratio IC50 in assay [2] was under 0.9.

In the case of `O=c1cc(-c2ccc(O)cc2)oc2cc(O)c(O)c(O)c12` [SCUTELLAREIN], the IC50 in assay [1] came out at 50 µM; at Sialidase-2, 55 µM. Further, in assay [2], the Ratio IC50 came out at 1.1.

Regarding `O=c1cc(-c2cc(O)c(O)c(O)c2)oc2cc(O)cc(O)c12` [TRICETIN], the IC50 in assay [1] amounted to 39 µM; at Sialidase-2 it was 130 µM. The Ratio IC50 in assay [2] is 3.3.
